Source: ChEMBL document CHEMBL1147643 (J Med Chem, 2006)
Substitutions are numbered along the chain they refer to. Active and inactive are the calls of the source. The rule behind the calls is not given here.

Experiments:
[1] = biological target: T1, Adenosine receptor A3 (Homo sapiens, UniProt P0DMS8, H272E); assay: Displacement of [125I]I-AB-MECA from human adenosine A3 receptor H272E mutant expressed in COS7 cells; assay type: cell-based, COS-7
[2] = biological target: T2, Adenosine receptor A3 (Homo sapiens, UniProt P0DMS8); assay: Displacement of [125I]I-AB-MECA from wild type adenosine A3 receptor expressed in COS7 cells; assay type: cell-based, COS-7
T2 sequence (P0DMS8 whole entry): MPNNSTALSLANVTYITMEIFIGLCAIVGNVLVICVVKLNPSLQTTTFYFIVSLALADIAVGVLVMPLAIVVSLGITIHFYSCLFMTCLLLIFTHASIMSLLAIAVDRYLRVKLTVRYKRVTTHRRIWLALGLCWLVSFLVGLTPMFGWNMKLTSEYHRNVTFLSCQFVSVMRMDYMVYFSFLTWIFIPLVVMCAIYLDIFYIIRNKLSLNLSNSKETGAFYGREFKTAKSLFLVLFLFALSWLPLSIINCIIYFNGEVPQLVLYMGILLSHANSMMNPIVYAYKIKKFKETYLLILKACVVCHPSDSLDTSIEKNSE

[3] = biological target: T3, Adenosine receptor A3 (Homo sapiens) (UniProt P0DMS8); assay: Inhibition of [125I]I-AB-MECA binding to wild type adenosine A3 receptor expressed in COS7 cells at 10 uM; assay type: cell-based; details: COS-7
T3 sequence (whole entry): T2 sequence (P0DMS8 whole entry)

[4] = biological target: Adenosine receptor A2a (Homo sapiens) (UniProt P29274); assay: Inhibition of human adenosine A2A receptor expressed in CHO cells at 10 uM; assay type: cell-based
[5] = test system: T4, Adenosine receptor A3 (Homo sapiens), P0DMS8 [H272E]; assay: Inhibition of [125I]I-AB-MECA binding to human adenosine A3 receptor H272E mutant expressed in COS7 cells at 10 uM; assay type: cell-based; details: COS-7
T4 sequence (whole entry): T2 sequence (P0DMS8 whole entry) with H272E

[6] = biological target: T5, Adenosine receptor A1 (Homo sapiens) (UniProt P30542); assay: Inhibition of human adenosine A1 receptor expressed in CHO cells at 10 uM; assay type: cell-based
T5 sequence (whole entry): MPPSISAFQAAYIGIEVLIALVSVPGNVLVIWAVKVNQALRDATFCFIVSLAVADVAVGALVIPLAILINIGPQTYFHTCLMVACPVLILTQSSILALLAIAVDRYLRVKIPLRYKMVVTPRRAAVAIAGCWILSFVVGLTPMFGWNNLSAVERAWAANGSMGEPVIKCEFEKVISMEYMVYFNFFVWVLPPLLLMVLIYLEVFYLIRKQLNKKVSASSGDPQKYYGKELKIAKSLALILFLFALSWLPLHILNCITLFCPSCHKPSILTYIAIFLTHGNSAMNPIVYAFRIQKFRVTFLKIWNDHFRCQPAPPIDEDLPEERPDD

[7] = biological target: Adenosine receptor A3 (Homo sapiens, UniProt P0DMS8, H272D); assay: Displacement of [125I]I-AB-MECA from human adenosine A3 receptor H272D mutant expressed in COS7 cells; assay type: cell-based, COS-7
In short: (§1)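 Receptor cDNA, wild-type or mutant with mutations confirmed by sequencing, transiently transfected into COS-7 cells with Lipofectamine 2000. […] Displacement of agonist radioligand [125I]I-AB-MECA measured; Ki values derived.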

[8] = biological target: Adenosine receptor A3 (Homo sapiens, UniProt P0DMS8, Q167E); assay: Displacement of [125I]I-AB-MECA from human adenosine A3 receptor Q167E mutant expressed in COS7 cells; assay type: cell-based, COS-7; in short: as §1
[9] = biological target: Adenosine receptor A3 (Homo sapiens, UniProt P0DMS8, T94E); assay: Displacement of [125I]I-AB-MECA from human adenosine A3 receptor T94E mutant expressed in COS7 cells; assay type: cell-based, COS-7; in short: as §1
[10] = biological target: T6, Adenosine receptor A2b (Homo sapiens) (UniProt P29275); assay: Activity against adenosine A2B receptor expressed in CHO cells by stimulation of cAMP production at 10 uM; assay type: functional, cell-based
T6 sequence (whole entry): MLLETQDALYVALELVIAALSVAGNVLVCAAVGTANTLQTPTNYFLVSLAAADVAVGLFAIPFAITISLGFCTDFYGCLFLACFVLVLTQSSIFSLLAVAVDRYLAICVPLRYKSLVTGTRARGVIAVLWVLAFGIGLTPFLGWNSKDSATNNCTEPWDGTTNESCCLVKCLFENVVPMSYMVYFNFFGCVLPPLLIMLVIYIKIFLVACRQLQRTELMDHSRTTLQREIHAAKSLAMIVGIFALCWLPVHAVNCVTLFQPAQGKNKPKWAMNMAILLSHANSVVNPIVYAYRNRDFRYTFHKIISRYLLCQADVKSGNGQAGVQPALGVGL

[11] = biological target: T1, Adenosine receptor A3; assay: (§2) Activity against human adenosine A3 receptor H272E mutant expressed in COS7 cells as measured by accumulation of inositol phosphate by PLC assay; assay type: functional, cell-based, COS-7
[12] = biological target: Adenosine receptor A3 (Homo sapiens, UniProt P0DMS8, T94A); assay: Displacement of [125I]I-AB-MECA from human adenosine A3 receptor T94A mutant expressed in COS7 cells; assay type: cell-based, COS-7; in short: as §1
[13] = biological target: T3, Adenosine receptor A3 (Homo sapiens); assay: Activity against human wild type adenosine A3 receptor expressed in COS7 cells as measured by accumulation of inositol phosphate by PLC assay; assay type: functional, cell-based; details: COS-7
[14] = test system: T4, Adenosine receptor A3 (Homo sapiens), P0DMS8 [H272E]; assay: as §2; assay type: functional, cell-based; details: COS-7

Adenosine receptor A3 (Homo sapiens, UniProt P0DMS8, H272D), sequence (P0DMS8 whole entry H272D): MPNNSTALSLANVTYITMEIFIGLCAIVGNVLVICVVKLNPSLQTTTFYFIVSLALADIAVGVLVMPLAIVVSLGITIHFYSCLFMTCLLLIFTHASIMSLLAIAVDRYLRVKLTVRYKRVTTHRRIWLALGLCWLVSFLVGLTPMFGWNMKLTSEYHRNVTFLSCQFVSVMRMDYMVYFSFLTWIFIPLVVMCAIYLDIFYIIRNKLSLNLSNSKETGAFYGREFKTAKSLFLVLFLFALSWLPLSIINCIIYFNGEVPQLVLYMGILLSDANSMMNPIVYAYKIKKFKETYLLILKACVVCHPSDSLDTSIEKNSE
Adenosine receptor A2a (Homo sapiens), sequence (P29274 whole entry): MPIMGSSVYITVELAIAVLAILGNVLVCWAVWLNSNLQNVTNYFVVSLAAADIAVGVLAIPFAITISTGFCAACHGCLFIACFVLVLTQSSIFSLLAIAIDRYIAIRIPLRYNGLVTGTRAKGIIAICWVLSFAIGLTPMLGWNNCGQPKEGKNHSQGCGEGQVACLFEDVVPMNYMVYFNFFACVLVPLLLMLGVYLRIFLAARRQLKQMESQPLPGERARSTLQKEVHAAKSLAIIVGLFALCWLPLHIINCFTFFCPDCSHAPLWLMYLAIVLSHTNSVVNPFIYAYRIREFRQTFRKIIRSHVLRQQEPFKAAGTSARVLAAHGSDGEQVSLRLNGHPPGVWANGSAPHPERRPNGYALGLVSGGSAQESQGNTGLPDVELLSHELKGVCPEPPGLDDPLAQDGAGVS
Adenosine receptor A3 (Homo sapiens, UniProt P0DMS8, Q167E), sequence (P0DMS8 whole entry Q167E): as the sequence (P0DMS8 whole entry H272D) above, with Q167E, D272H counted along it
Adenosine receptor A3 (Homo sapiens, UniProt P0DMS8, T94E), sequence (P0DMS8 whole entry T94E): as the sequence (P0DMS8 whole entry H272D) above, with T94E, D272H counted along it
T1 sequence (P0DMS8 whole entry H272E): as the sequence (P0DMS8 whole entry H272D) above, with D272E counted along it
Adenosine receptor A3 (Homo sapiens, UniProt P0DMS8, T94A), sequence (P0DMS8 whole entry T94A): as the sequence (P0DMS8 whole entry H272D) above, with T94A, D272H counted along it

| SMILES | Ki [1] | Ki [2] | inhibition [3] | inhibition [4] | inhibition [5] | inhibition [6] | Ki [7] | Ki [8] | Ki [9] | Activity [10] | EC50 [11] | Ki [12] | Activity [13] | Activity [14] |
| --- | --- | --- | --- | --- | --- | --- | --- | --- | --- | --- | --- | --- | --- | --- |
| CNc1ncnc2c1ncn2[C@@H]1O[C@H](CO)[C@@H](NC(N)=O)[C@H]1O | – | – | 3% | < 10% | 30% | < 10% | – | – | – | – | – | – | – | – |
| CNC(=O)[C@H]1O[C@@H](n2cnc3c(NC)ncnc32)[C@H](O)[C@@H]1NC(N)=O | – | – | 7% | < 10% | 7% | < 10% | – | – | – | – | – | – | – | – |
| CNC(=O)[C@H]1O[C@@H](n2cnc3c(NCc4cccc(I)c4)ncnc32)[C@H](O)[C@@H]1NC(N)=O | 2700 nM | – | 5% | < 10% | – | < 10% | – | – | – | – | – | – | – | – |
| NC(=O)N[C@H]1[C@@H](O)[C@H](n2cnc3c(NCc4cccc(I)c4)nc(Cl)nc32)O[C@@H]1CO | 200 nM | – | 47% | < 10% | – | 34% | – | – | – | – | – | – | – | – |
| NC[C@H]1[C@@H](O)[C@H](n2cnc3c(N)ncnc32)O[C@@H]1CO | – | – | 3% | – | 2% | – | – | – | – | – | – | – | – | – |
| CNC(=O)[C@H]1O[C@@H](n2cnc3c(NCc4cccc(I)c4)ncnc32)[C@H](O)[C@@H]1N=[N+]=[N-] | 186 nM | 2260 nM | – | – | – | – | 140 nM | – | 2000 nM | – | – | 1370 nM | inactive | inactive |

Other lines, results leading:

| Ki [1] | Ki [2] | inhibition [3] | inhibition [4] | inhibition [5] | inhibition [6] | Ki [7] | Ki [8] | Ki [9] | Activity [10] | EC50 [11] | Ki [12] | Activity [13] | Activity [14] | SMILES |
| --- | --- | --- | --- | --- | --- | --- | --- | --- | --- | --- | --- | --- | --- | --- |
| > 10000 nM | 1500 nM | – | – | – | – | – | – | – | – | – | – | – | – | NNC(=O)[C@H]1O[C@@H](n2cnc3c(N)ncnc32)[C@H](O)[C@@H]1O |
| 592 nM | 557 nM | – | – | – | – | 390 nM | 7200 nM | 850 nM | – | – | – | – | – | CNC(=O)[C@H]1O[C@@H](n2cnc3c(NCc4cc(Cl)ccc4OC)ncnc32)[C@H](O)[C@@H]1CN |
| 220 nM | > 10000 nM | 9% | < 10% | – | < 10% | 470 nM | > 100000 nM | > 10000 nM | inactive | 180 nM | > 10000 nM | – | – | NC(=O)N[C@H]1[C@@H](O)[C@H](n2cnc3c(NCc4cccc(I)c4)ncnc32)O[C@@H]1CO |
| 700 nM | > 10000 nM | 15% | – | – | – | 1000 nM | > 10000 nM | > 10000 nM | – | – | > 10000 nM | – | – | CC(=O)NC[C@H]1[C@@H](O)[C@H](n2cnc3c(NCc4cccc(I)c4)ncnc32)O[C@@H]1CO |
| 185 nM | 137 nM | – | – | – | – | 120 nM | 570 nM | 110 nM | – | – | 120 nM | – | – | CNC(=O)[C@H]1O[C@@H](n2cnc3c(NCc4cccc(I)c4)ncnc32)[C@H](O)[C@@H]1CN |
| 709 nM | 13800 nM | – | – | – | – | 2000 nM | > 10000 nM | > 10000 nM | – | – | 9800 nM | – | – | COc1ccc(Cl)cc1CNc1ncnc2c1ncn2[C@@H]1O[C@H](CO)[C@@H](CN)[C@H]1O |
| 610 nM | 9500 nM | – | – | – | – | 850 nM | > 10000 nM | 10000 nM | – | – | 10700 nM | – | – | NC[C@H]1[C@@H](O)[C@H](n2cnc3c(NCc4cccc(I)c4)ncnc32)O[C@@H]1CO |
| 230 nM | 22 nM | – | – | – | – | – | – | – | – | – | – | inactive | inactive | [N-]=[N+]=NC[C@H]1S[C@@H](n2cnc3c(NCc4cccc(I)c4)ncnc32)[C@H](O)[C@@H]1O |
